Laboratory results as given in ChEMBL document CHEMBL2202994, “Heteroaryl urea inhibitors of fatty acid amide hydrolase: structure-mutagenicity relationships for arylamine metabolites” (Bioorg Med Chem Lett, 2012).

Columns and labels:
Salmonella typhimurium [1] = experiment: Genotoxicity in Salmonella typhimurium TAMix by Ames test in presence of S9 fractions; assay type: toxicity, organism-based, S9 Fraction; details: salmonella enterica subsp. enterica serovar typhimurium
Summary of the method: (§1)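 Ames II liquid fluctuation microplate variant of the bacterial reverse mutation assay, run on the free heteroaryl amines released from the urea inhibitors. The TAMix strain mixture (TA7001–TA7006) detects base-pair substitutions and TA98 detects frameshift mutations. For metabolic activation, compounds were preincubated with rat liver S9 extract or run without it. Results were scored as positive or negative.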

[2] = biological target: T1, Fatty-acid amide hydrolase 1 (Rattus norvegicus, UniProt P97612); experiment: Inhibition of rat FAAH preincubated for 60 mins
T1 sequence (P97612 whole entry): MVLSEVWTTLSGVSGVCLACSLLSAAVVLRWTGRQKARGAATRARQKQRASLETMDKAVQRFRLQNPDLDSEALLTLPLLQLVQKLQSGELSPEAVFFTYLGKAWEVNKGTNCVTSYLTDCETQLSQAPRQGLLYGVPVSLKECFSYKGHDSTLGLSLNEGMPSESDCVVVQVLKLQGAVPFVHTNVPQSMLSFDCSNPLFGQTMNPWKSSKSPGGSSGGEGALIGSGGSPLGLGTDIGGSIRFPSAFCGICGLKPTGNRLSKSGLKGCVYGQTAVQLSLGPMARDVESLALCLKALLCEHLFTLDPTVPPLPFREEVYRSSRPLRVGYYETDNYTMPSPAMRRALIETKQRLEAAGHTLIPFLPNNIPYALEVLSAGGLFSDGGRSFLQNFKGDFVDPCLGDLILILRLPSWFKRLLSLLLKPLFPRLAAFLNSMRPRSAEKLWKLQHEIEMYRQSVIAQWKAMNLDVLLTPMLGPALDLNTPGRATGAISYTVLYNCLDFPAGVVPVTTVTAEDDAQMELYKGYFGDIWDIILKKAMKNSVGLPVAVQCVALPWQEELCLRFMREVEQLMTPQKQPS

Salmonella typhimurium [3] = experiment: Genotoxicity in Salmonella typhimurium TA98 by Ames test in presence of S9 fractions; assay type: toxicity, organism-based, S9 Fraction; details: salmonella enterica subsp. enterica serovar typhimurium; summary of the method: as §1
Salmonella typhimurium [4] = experiment: Genotoxicity in Salmonella typhimurium TA98 by Ames test in absence of S9 fractions; assay type: toxicity, organism-based; details: salmonella enterica subsp. enterica serovar typhimurium; summary of the method: as §1
Salmonella typhimurium [5] = experiment: Genotoxicity in Salmonella typhimurium TAMix by Ames test in absence of S9 fractions; assay type: toxicity, organism-based; details: salmonella enterica subsp. enterica serovar typhimurium; summary of the method: as §1
[6] = biological target: T2, Fatty-acid amide hydrolase 1 (Homo sapiens, UniProt O00519); experiment: Inhibition of human FAAH preincubated for 60 mins
T2 sequence (O00519 whole entry): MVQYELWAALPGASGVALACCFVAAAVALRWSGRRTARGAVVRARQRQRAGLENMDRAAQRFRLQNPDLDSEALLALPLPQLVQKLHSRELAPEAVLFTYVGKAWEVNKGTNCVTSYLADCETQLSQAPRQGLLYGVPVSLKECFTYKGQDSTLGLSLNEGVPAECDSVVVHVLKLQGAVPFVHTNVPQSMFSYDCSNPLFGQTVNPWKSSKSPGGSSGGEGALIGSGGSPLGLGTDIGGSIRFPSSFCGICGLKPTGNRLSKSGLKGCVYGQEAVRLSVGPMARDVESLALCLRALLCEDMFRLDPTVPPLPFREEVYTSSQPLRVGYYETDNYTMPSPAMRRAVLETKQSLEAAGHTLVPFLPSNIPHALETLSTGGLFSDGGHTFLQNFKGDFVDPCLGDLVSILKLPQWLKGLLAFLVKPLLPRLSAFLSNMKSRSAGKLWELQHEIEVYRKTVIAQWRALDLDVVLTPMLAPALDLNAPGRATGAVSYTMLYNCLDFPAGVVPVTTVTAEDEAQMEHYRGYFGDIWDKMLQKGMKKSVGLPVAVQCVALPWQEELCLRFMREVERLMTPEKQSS

SMILES	Activity (Salmonella typhimurium [1])	IC50 [2] [nM]	Activity (Salmonella typhimurium [3])	Activity (Salmonella typhimurium [4])	Activity (Salmonella typhimurium [5])	IC50 [6] [nM]
O=C(Nc1ccccc1)N1CCN(Cc2cccc(Oc3ccc(Cl)cc3)c2)CC1	Non-toxic	300	Non-toxic	Non-toxic	Non-toxic	6
O=C(Nc1cccnc1)N1CCN(Cc2cccc(Oc3ccc(Cl)cc3)c2)CC1	Non-toxic	33	Non-toxic	Non-toxic	Non-toxic	1.4
O=C(Nc1cnc2cccnn12)N1CCN(Cc2cccc(Oc3ccc(Cl)cc3)c2)CC1	Non-toxic	53	Non-toxic	Non-toxic	Non-toxic	
O=C(Nc1cccc2nsnc12)N1CCN(Cc2cccc(Oc3ccc(Cl)cc3)c2)CC1	Non-toxic	25	Non-toxic	Non-toxic	Non-toxic	
O=C(Nc1cccc2cn[nH]c12)N1CCN(Cc2cccc(Oc3ccc(Cl)cc3)c2)CC1	Toxic	6000	Toxic			
Cc1nc2cc(NC(=O)N3CCN(Cc4cccc(Oc5ccc(Cl)cc5)c4)CC3)ccc2o1	Toxic	200	Toxic			
O=C(Nc1cncc2ccccc12)N1CCN(Cc2cccc(Oc3ccc(Cl)cc3)c2)CC1	Toxic	8.3	Toxic			
O=C(Nc1cnc2[nH]ccc2c1)N1CCN(Cc2cccc(Oc3ccc(Cl)cc3)c2)CC1	Toxic	21	Toxic			
O=C(Nc1cnc2cc[nH]c2c1)N1CCN(Cc2cccc(Oc3ccc(Cl)cc3)c2)CC1	Toxic	1100	Toxic			
O=C(Nc1noc2ccccc12)N1CCN(Cc2cccc(Oc3ccc(Cl)cc3)c2)CC1	Non-toxic	8.1	Non-toxic	Non-toxic	Non-toxic	
O=C(Nc1noc2ncccc12)N1CCN(Cc2cccc(Oc3ccc(Cl)cc3)c2)CC1	Non-toxic	14	Non-toxic	Non-toxic	Non-toxic	
O=C(Nc1noc2cnccc12)N1CCN(Cc2cccc(Oc3ccc(Cl)cc3)c2)CC1	Non-toxic	0.7	Non-toxic	Non-toxic	Non-toxic	
O=C(Nc1noc2ccncc12)N1CCN(Cc2cccc(Oc3ccc(Cl)cc3)c2)CC1	Non-toxic	2200	Non-toxic	Non-toxic	Non-toxic	
O=C(Nc1noc2cccnc12)N1CCN(Cc2cccc(Oc3ccc(Cl)cc3)c2)CC1	Non-toxic	22	Non-toxic	Non-toxic	Non-toxic	
O=C(Nc1cnc2ccccn12)N1CCN(Cc2cccc(Oc3ccc(Cl)cc3)c2)CC1	Non-toxic	120	Non-toxic	Non-toxic	Non-toxic	
O=C(Nc1cn2ccccc2n1)N1CCN(Cc2cccc(Oc3ccc(Cl)cc3)c2)CC1	Non-toxic	> 10000	Non-toxic	Non-toxic	Non-toxic	> 10000
O=C(Nc1cccn2ccnc12)N1CCN(Cc2cccc(Oc3ccc(Cl)cc3)c2)CC1	Non-toxic	3500	Non-toxic	Non-toxic	Non-toxic	
O=C(Nc1ccn2ccnc2c1)N1CCN(Cc2cccc(Oc3ccc(Cl)cc3)c2)CC1	Toxic	2600	Toxic	Toxic	Toxic	
O=C(Nc1ccc2nccn2c1)N1CCN(Cc2cccc(Oc3ccc(Cl)cc3)c2)CC1	Non-toxic	3600	Non-toxic	Non-toxic	Non-toxic	
O=C(Nc1cccc2nccn12)N1CCN(Cc2cccc(Oc3ccc(Cl)cc3)c2)CC1	Non-toxic	5.7	Non-toxic	Non-toxic	Non-toxic	
O=C(Nc1cc2nccn2cn1)N1CCN(Cc2cccc(Oc3ccc(Cl)cc3)c2)CC1	Non-toxic	470	Non-toxic	Non-toxic	Non-toxic	
O=C(Nc1ccnc2nccn12)N1CCN(Cc2cccc(Oc3ccc(Cl)cc3)c2)CC1	Non-toxic	24	Non-toxic	Non-toxic	Non-toxic	
O=C(Nc1ccn2ccnc2n1)N1CCN(Cc2cccc(Oc3ccc(Cl)cc3)c2)CC1	Non-toxic	2400	Non-toxic	Non-toxic	Non-toxic	
O=C(Nc1cnccn1)N1CCN(Cc2cccc(Oc3ccc(Cl)cc3)c2)CC1	Non-toxic	150	Non-toxic	Non-toxic	Non-toxic	
O=C(Nc1cccnn1)N1CCN(Cc2cccc(Oc3ccc(Cl)cc3)c2)CC1	Non-toxic	93	Non-toxic	Non-toxic	Non-toxic	
O=C(Nc1cc[nH]n1)N1CCN(Cc2cccc(Oc3ccc(Cl)cc3)c2)CC1	Non-toxic	150	Non-toxic	Non-toxic	Non-toxic	
O=C(Nc1nnn[nH]1)N1CCN(Cc2cccc(Oc3ccc(Cl)cc3)c2)CC1	Non-toxic	46	Non-toxic	Non-toxic	Non-toxic	
O=C(Nc1ccon1)N1CCN(Cc2cccc(Oc3ccc(Cl)cc3)c2)CC1	Non-toxic		Non-toxic	Non-toxic	Non-toxic	
O=C(Nc1nocc1Cl)N1CCN(Cc2cccc(Oc3ccc(Cl)cc3)c2)CC1	Toxic	20	Toxic	Toxic	Toxic	
O=C(Nc1cccc2nonc12)N1CCN(Cc2cccc(Oc3ccc(Cl)cc3)c2)CC1	Toxic	120	Toxic			
